Laboratory results as given in ChEMBL document CHEMBL1949521, “Discovery of CC-930, an orally active anti-fibrotic JNK inhibitor” (Bioorg Med Chem Lett, 2012).
Blank lines part the entries; values can stand above or below the compound they belong to.

Assays:
[1] = biological target: Mitogen-activated protein kinase 8 (Homo sapiens, UniProt P45983); experiment: Inhibition of hexa-His-tagged JNK1 expressed in baculoviral system using GST-tagged c-Jun as substrate preincubated for 15 mins prior ATP addition measured after 60 mins by scintillation counting
Rattus norvegicus = experiment: Antiinflammatory activity in CD rat assessed as inhibition of LPS-stimulated TNFalpha production at 30 mg/kg, po administered 1 hr prior LPS challenge measured after 90 mins by ELISA; type: functional
Procedure, shortened: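 Acute PK-PD model in rats: compound given by oral gavage at 10 or 30 mg/kg, then lipopolysaccharide injected, and plasma TNF-alpha release measured.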

[2] = Oral bioavailability in rat; type: ADME, organism-based; conditions: in vivo
[3] = biological target: Mitogen-activated protein kinase 14 (Homo sapiens, UniProt Q16539); experiment: Inhibition of p38alpha using myelin basic protein as substrate preincubated for 15 mins prior ATP addition measured after 60 mins by scintillation counting
[4] = Clearance in rat at 2 mg/kg, iv; type: ADME, organism-based; set-up: dose 2 mg/kg, route intravenous; conditions: in vivo
Procedure, shortened: (§1)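 Rats dosed intravenously at 2 mg/kg in a solution of 5% DMA and 30% PEG 400.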

[5] = biological target: c-Jun N-terminal kinase, JNK (Homo sapiens, UniProt P45983+P53779+P45984); experiment: Inhibition of JNK-mediated GST tagged c-Jun phosphorylation in human Jurkat T cells compound treated for 30 mins prior anisomycin stimulation measured after 40 mins by fluorescence spectrophotometry; type: cell-based
[6] = AUC in po dosed rat; type: ADME, organism-based; conditions: plasma
[7] = Oral bioavailability in dog at 10 mg/kg; type: ADME, organism-based, Canis lupus familiaris; conditions: in vivo
Procedure, shortened: (§2)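 Oral dose of 10 mg/kg given as a suspension in aqueous 0.5% CMC/0.25% Tween 80. Plasma AUC, Cmax and Tmax were taken from the oral arm. Bioavailability was derived against the intravenous arm in the same species.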

[8] = AUC in rat at 10 mg/kg, po; type: ADME, organism-based; set-up: dose 10 mg/kg, route oral; conditions: plasma; procedure, shortened: as §2
[9] = Tmax in rat at 10 mg/kg, po; type: ADME, organism-based; set-up: dose 10 mg/kg, route oral; conditions: in vivo; procedure, shortened: as §2
[10] = AUC in cynomolgus monkey at 10 mg/kg, po; type: ADME, organism-based, Macaca fascicularis; set-up: dose 10 mg/kg, route oral; conditions: plasma; procedure, shortened: as §2
[11] = AUC in dog at 1 mg/kg, iv; type: ADME, organism-based, Canis lupus familiaris, Plasma; set-up: dose 1 mg/kg, route intravenous; conditions: plasma
[12] = biological target: Mitogen-activated protein kinase 10 (Homo sapiens, UniProt P53779); experiment: Inhibition of hexa-His-tagged JNK3 expressed in baculoviral system using GST-tagged cJun as substrate preincubated for 15 mins prior ATP addition measured after 60 mins by scintillation counting
[13] = Oral bioavailability in rat at 10 mg/kg; type: ADME, organism-based; conditions: in vivo; procedure, shortened: as §2
[14] = Cmax in cynomolgus monkey at 10 mg/kg, po; type: ADME, organism-based, Macaca fascicularis; set-up: dose 10 mg/kg, route oral; conditions: in vivo; procedure, shortened: as §2
[15] = AUC in dog at 10 mg/kg, po; type: ADME, organism-based, Canis lupus familiaris, Plasma; set-up: dose 10 mg/kg, route oral; conditions: plasma; procedure, shortened: as §2
[16] = AUC in rat at 2 mg/kg, iv; type: ADME, organism-based; set-up: dose 2 mg/kg, route intravenous; conditions: plasma; procedure, shortened: as §1
[17] = Tmax in dog at 10 mg/kg, po; type: ADME, organism-based, Canis lupus familiaris; set-up: dose 10 mg/kg, route oral; conditions: in vivo; procedure, shortened: as §2
[18] = Clearance in cynomolgus monkey at 1 mg/kg, iv; type: ADME, organism-based, Macaca fascicularis; set-up: dose 1 mg/kg, route intravenous; conditions: in vivo
Procedure, shortened: (§3)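 Intravenous dose of 1 mg/kg given to monkeys in a solution of 5% DMA and 95% isotonic citrate buffer (50 mM, pH 5.0).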

[19] = Volume of distribution at steady state in cynomolgus monkey at 1 mg/kg, iv; type: ADME, organism-based, Macaca fascicularis; set-up: dose 1 mg/kg, route intravenous; conditions: in vivo, read-out: Vdss; procedure, shortened: as §3
[20] = Cmax in rat at 10 mg/kg, po; type: ADME, organism-based; set-up: dose 10 mg/kg, route oral; conditions: in vivo; procedure, shortened: as §2
[21] = Mean residence time in rat at 2 mg/kg, iv; type: ADME, organism-based; set-up: dose 2 mg/kg, route intravenous; conditions: in vivo; procedure, shortened: as §1
[22] = AUC in cynomolgus monkey at 1 mg/kg, iv; type: ADME, organism-based, Macaca fascicularis; set-up: dose 1 mg/kg, route intravenous; conditions: plasma; procedure, shortened: as §3
[23] = Mean residence time in dog at 1 mg/kg, iv; type: ADME, organism-based, Canis lupus familiaris; set-up: dose 1 mg/kg, route intravenous; conditions: in vivo
[24] = Cmax in dog at 10 mg/kg, po; type: ADME, organism-based, Canis lupus familiaris; set-up: dose 10 mg/kg, route oral; conditions: in vivo; procedure, shortened: as §2
[25] = Mean residence time in cynomolgus monkey at 1 mg/kg, iv; type: ADME, organism-based, Macaca fascicularis; set-up: dose 1 mg/kg, route intravenous; conditions: in vivo; procedure, shortened: as §3
[26] = Volume of distribution at steady state in rat at 2 mg/kg, iv; type: ADME, organism-based; set-up: dose 2 mg/kg, route intravenous; conditions: in vivo, read-out: Vdss; procedure, shortened: as §1
[27] = Oral bioavailability in cynomolgus monkey at 10 mg/kg; type: ADME, organism-based, Macaca fascicularis; conditions: in vivo; procedure, shortened: as §2
[28] = Tmax in cynomolgus monkey at 10 mg/kg, po; type: ADME, organism-based, Macaca fascicularis; set-up: dose 10 mg/kg, route oral; conditions: in vivo; procedure, shortened: as §2
[29] = Clearance in dog at 1 mg/kg, iv; type: ADME, organism-based, Canis lupus familiaris; set-up: dose 1 mg/kg, route intravenous; conditions: in vivo
[30] = biological target: Mitogen-activated protein kinase 9 (Homo sapiens, UniProt P45984); experiment: Inhibition of hexa-His-tagged JNK2 expressed in baculoviral system using GST-tagged cJun as substrate preincubated for 15 mins prior ATP addition measured after 60 mins by scintillation counting
[31] = Volume of distribution at steady state in dog at 1 mg/kg, iv; type: ADME, organism-based, Canis lupus familiaris; set-up: dose 1 mg/kg, route intravenous; conditions: in vivo, read-out: Vdss

Chain of Mitogen-activated protein kinase 14 (Q16539 whole entry): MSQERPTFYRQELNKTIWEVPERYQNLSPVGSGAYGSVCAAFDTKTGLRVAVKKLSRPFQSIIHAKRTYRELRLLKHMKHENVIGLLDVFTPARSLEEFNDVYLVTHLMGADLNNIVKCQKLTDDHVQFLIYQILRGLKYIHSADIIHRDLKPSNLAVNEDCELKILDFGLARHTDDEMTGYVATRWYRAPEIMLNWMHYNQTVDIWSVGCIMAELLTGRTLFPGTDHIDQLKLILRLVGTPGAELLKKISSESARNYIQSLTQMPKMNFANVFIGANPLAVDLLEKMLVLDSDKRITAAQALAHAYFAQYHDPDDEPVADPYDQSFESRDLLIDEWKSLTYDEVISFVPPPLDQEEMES
Chain of Mitogen-activated protein kinase 8 (P45983 whole entry): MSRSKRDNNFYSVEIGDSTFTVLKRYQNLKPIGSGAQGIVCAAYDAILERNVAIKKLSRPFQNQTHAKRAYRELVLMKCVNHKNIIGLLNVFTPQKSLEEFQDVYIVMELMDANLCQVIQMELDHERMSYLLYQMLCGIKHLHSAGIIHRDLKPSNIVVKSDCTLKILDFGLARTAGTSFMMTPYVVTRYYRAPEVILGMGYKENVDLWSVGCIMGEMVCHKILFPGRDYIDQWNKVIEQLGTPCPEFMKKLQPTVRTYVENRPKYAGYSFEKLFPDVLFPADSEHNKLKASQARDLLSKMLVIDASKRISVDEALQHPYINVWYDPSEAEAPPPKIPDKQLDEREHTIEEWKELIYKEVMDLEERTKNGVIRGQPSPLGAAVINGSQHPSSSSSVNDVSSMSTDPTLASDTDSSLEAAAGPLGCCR
Chain of Mitogen-activated protein kinase 9 (P45984 whole entry): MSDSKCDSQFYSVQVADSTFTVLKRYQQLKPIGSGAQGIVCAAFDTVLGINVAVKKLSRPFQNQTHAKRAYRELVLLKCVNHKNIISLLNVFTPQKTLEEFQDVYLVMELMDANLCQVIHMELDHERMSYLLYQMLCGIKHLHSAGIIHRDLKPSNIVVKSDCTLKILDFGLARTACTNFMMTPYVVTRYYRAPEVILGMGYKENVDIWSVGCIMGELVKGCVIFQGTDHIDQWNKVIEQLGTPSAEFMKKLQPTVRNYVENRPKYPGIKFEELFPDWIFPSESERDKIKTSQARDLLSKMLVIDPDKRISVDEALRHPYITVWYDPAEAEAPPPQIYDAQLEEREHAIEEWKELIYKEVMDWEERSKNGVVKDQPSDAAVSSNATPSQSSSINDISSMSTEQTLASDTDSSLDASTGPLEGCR
Chain of Mitogen-activated protein kinase 10 (P53779 whole entry): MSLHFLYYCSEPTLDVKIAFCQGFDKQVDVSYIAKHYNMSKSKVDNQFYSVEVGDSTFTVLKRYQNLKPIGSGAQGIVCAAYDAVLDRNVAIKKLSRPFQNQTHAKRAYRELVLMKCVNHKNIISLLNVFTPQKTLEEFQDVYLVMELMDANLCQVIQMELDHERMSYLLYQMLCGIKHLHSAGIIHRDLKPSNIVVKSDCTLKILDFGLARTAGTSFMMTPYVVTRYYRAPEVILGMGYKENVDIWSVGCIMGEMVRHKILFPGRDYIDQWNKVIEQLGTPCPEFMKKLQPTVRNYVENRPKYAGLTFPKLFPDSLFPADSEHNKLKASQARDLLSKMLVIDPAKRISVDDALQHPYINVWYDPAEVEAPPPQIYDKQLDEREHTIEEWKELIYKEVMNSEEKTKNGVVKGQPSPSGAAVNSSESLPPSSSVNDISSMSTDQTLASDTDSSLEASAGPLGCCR

IC50 [1]: 0.079 µM | bioavailability [2]: 42% | IC50 [3]: 6.2 µM | clearance [4]: 31 mL/min/kg | IC50 [5]: 0.2 µM | AUC [6]: 4.7 µM·h | bioavailability [7]: 20%
Structure (SMILES): CC(C)Nc1ncc2nc(Nc3c(F)cc(F)cc3F)n([C@H]3CC[C@@H](C(=O)NC4CC4)CC3)c2n1
inhibition in vivo at 30 mg/kg (Rattus norvegicus): 92%

IC50 [1]: 0.12 µM | bioavailability [2]: 32% | IC50 [3]: 0.16 µM | clearance [4]: 25 mL/min/kg | IC50 [5]: 0.2 µM | AUC [6]: 5 µM·h
Structure (SMILES): CC(C)Nc1ncc2nc(Nc3c(F)cc(F)cc3F)n([C@H]3CC[C@@H](C(N)=O)CC3)c2n1
inhibition in vivo at 30 mg/kg (Rattus norvegicus): 96%

IC50 [1]: 0.051 µM | Tmax [9]: 42 min | bioavailability [2]: 33% | AUC [8]: 2.9 µM·h | AUC [10]: 23 µM·h | AUC [11]: 1.4 µM·h | IC50 [12]: 0.007 µM | bioavailability [13]: 33% | IC50 [3]: 4.2 µM | clearance [4]: 39 mL/min/kg | IC50 [5]: 0.091 µM | Cmax [14]: 11000 nM | AUC [15]: 3.3 µM·h | AUC [16]: 1.8 µM·h | Tmax [17]: 40.2 min | clearance [18]: 7.1 mL/min/kg | Vd [19]: 0.8 L/kg | Cmax [20]: 1200 nM | MRT [21]: 66 min | AUC [22]: 4.7 µM·h | MRT [23]: 60 min | Cmax [24]: 860 nM | MRT [25]: 108 min | Vd [26]: 2.5 L/kg | bioavailability [27]: 48% | Tmax [28]: 49.8 min | bioavailability [7]: 24% | clearance [29]: 24 mL/min/kg | IC50 [30]: 0.01 µM | Vd [31]: 1.4 L/kg
Structure (SMILES): CNC(=O)[C@H]1CC[C@H](Nc2ncc3nc(Nc4c(F)cc(F)cc4F)n([C@H]4CCOC4)c3n2)CC1

IC50 [1]: 0.063 µM | bioavailability [2]: 20% | IC50 [3]: 6.4 µM | clearance [4]: 26 mL/min/kg | IC50 [5]: 0.23 µM | AUC [6]: 2.4 µM·h
Structure (SMILES): CC(C)Nc1ncc2nc(Nc3c(F)cc(F)cc3F)n([C@H]3CC[C@@H](C(=O)N4CCOCC4)CC3)c2n1
inhibition in vivo at 30 mg/kg (Rattus norvegicus): 58%

IC50 [3]: > 3 µM
Structure (SMILES): O[C@H]1CC[C@H](Nc2ncc3nc(Nc4c(F)cc(F)cc4F)n([C@@H]4CCOC4)c3n2)CC1

Further lines, the compound ahead of its results:

Structure (SMILES): O[C@H]1CC[C@H](Nc2ncc3nc(Nc4ccc(F)cc4F)n(C4CCOCC4)c3n2)CC1
IC50 [1]: 0.39 µM | bioavailability [2]: 70% | AUC [8]: 12 µM·h | IC50 [3]: 2.7 µM | clearance [4]: 21 mL/min/kg | IC50 [5]: 0.86 µM

Structure (SMILES): CC(C)(O)[C@H]1CC[C@H](Nc2ncc3nc(Nc4ccc(F)cc4F)n(C4CCOCC4)c3n2)CC1
IC50 [1]: 0.32 µM | IC50 [3]: 0.98 µM | IC50 [5]: 1.7 µM

Structure (SMILES): CS(=O)(=O)N[C@H]1CC[C@H](Nc2ncc3nc(Nc4ccc(F)cc4F)n(C4CCOCC4)c3n2)CC1
IC50 [1]: 0.88 µM | IC50 [3]: 0.86 µM

Structure (SMILES): CCO[C@H]1CC[C@H](Nc2ncc3nc(Nc4ccc(F)cc4F)n(C4CCOCC4)c3n2)CC1
IC50 [1]: 0.54 µM | IC50 [3]: > 3 µM | IC50 [5]: 1.6 µM

Structure (SMILES): O[C@H]1CC[C@H](Nc2ncc3nc(Nc4ccc(F)cc4F)n(C4CCCC4)c3n2)CC1
IC50 [1]: 0.12 µM | bioavailability [2]: 68% | AUC [8]: 2.7 µM·h | IC50 [3]: 0.56 µM | clearance [4]: 59 mL/min/kg | IC50 [5]: 0.44 µM

Structure (SMILES): CC(C)(O)[C@H]1CC[C@@H](c2ncc3nc(Nc4ccc(F)cc4F)n(C4CCOCC4)c3n2)C1
IC50 [1]: 1.3 µM | IC50 [3]: > 3 µM | IC50 [5]: 1.7 µM

Structure (SMILES): N[C@H]1CC[C@H](Nc2ncc3nc(Nc4ccc(F)cc4F)n(C4CCCC4)c3n2)CC1
bioavailability [2]: 8% | AUC [8]: 0.36 µM·h | clearance [4]: 66 mL/min/kg

Structure (SMILES): CC(C)(O)[C@H]1CC[C@H](Nc2ncc3nc(Nc4ccc(F)cc4F)n(C4CCCC4)c3n2)CC1
IC50 [1]: 0.17 µM | IC50 [3]: 0.29 µM | IC50 [5]: 1.8 µM

Structure (SMILES): Fc1ccc(Nc2nc3cnc(C4CCOCC4)nc3n2C2CCCC2)c(F)c1
IC50 [1]: 0.9 µM | IC50 [3]: 0.23 µM

Structure (SMILES): C[C@]1(O)CC[C@H](Nc2ncc3nc(Nc4ccc(F)cc4F)n(C4CCOCC4)c3n2)CC1
IC50 [1]: 1.2 µM | IC50 [3]: > 3 µM | IC50 [5]: 2.5 µM
